According to ChEMBL document CHEMBL1649317, “Acquisition of a transposon encoding extended-spectrum beta-lactamase SHV-12 by Pseudomonas aeruginosa isolates during the clinical course of a burn patient” (2010):
In brackets after ≈: the same amount, converted by molar mass.

Columns and labels:
Pseudomonas aeruginosa [1] = test: Antimicrobial activity against SHV-12 ESBL producing Pseudomonas aeruginosa isolate 2205 isolated from burn patient by broth microdilution method; format: functional
Summary of the method: (§1)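 MICs were determined by broth microdilution following the CLSI proposal. For clavulanic acid combinations, clavulanate was held at a fixed concentration. The seven isolates came from a single burn patient over the clinical course. P072204 was taken from sputum; all others were taken from burn sites. Isolates were typed by PCR for blaSHV and IS26.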

Pseudomonas aeruginosa [2] = test: Antimicrobial activity against SHV-12 ESBL producing Pseudomonas aeruginosa isolate 2206 isolated from burn patient by broth microdilution method; format: functional; summary of the method: as §1
Pseudomonas aeruginosa [3] = test: Antimicrobial activity against SHV-12 ESBL producing Pseudomonas aeruginosa isolate 2207 isolated from burn patient by broth microdilution method; format: functional; summary of the method: as §1
Pseudomonas aeruginosa [4] = test: Antimicrobial activity against SHV-12 ESBL producing Pseudomonas aeruginosa isolate 2201 isolated from burn patient by broth microdilution method; format: functional; summary of the method: as §1
Pseudomonas aeruginosa [5] = test: Antimicrobial activity against SHV-12 ESBL producing Pseudomonas aeruginosa isolate 2202 isolated from burn patient by broth microdilution method; format: functional; summary of the method: as §1
Pseudomonas aeruginosa [6] = test: Antimicrobial activity against SHV-12 ESBL producing Pseudomonas aeruginosa isolate 2203 isolated from burn patient by broth microdilution method; format: functional; summary of the method: as §1
Pseudomonas aeruginosa [7] = test: Antimicrobial activity against SHV-12 ESBL producing Pseudomonas aeruginosa isolate 2204 isolated from burn patient by broth microdilution method; format: functional; summary of the method: as §1
Pseudomonas aeruginosa [8] = test: Antimicrobial activity against SHV-12 ESBL producing Pseudomonas aeruginosa isolate 2201 isolated from burn patient by broth microdilution method in presence of beta-lactamase inhibitor clavulanic acid; format: functional
Pseudomonas aeruginosa [9] = test: Antimicrobial activity against SHV-12 ESBL producing Pseudomonas aeruginosa isolate 2205 isolated from burn patient by broth microdilution method in presence of beta-lactamase inhibitor clavulanic acid; format: functional
Pseudomonas aeruginosa [10] = test: Antimicrobial activity against SHV-12 ESBL producing Pseudomonas aeruginosa isolate 2206 isolated from burn patient by broth microdilution method in presence of beta-lactamase inhibitor clavulanic acid; format: functional
Pseudomonas aeruginosa [11] = test: Antimicrobial activity against SHV-12 ESBL producing Pseudomonas aeruginosa isolate 2207 isolated from burn patient by broth microdilution method in presence of beta-lactamase inhibitor clavulanic acid; format: functional
Pseudomonas aeruginosa [12] = test: Antimicrobial activity against SHV-12 ESBL non-producing Pseudomonas aeruginosa isolate 2202 isolated from burn patient by broth microdilution method in presence of beta-lactamase inhibitor clavulanic acid
Pseudomonas aeruginosa [13] = test: Antimicrobial activity against SHV-12 ESBL non-producing Pseudomonas aeruginosa isolate 2203 isolated from burn patient by broth microdilution method in presence of beta-lactamase inhibitor clavulanic acid
Pseudomonas aeruginosa [14] = test: Antimicrobial activity against SHV-12 ESBL non-producing Pseudomonas aeruginosa isolate 2204 isolated from burn patient by broth microdilution method in presence of beta-lactamase inhibitor clavulanic acid

Compound	MIC (Pseudomonas aeruginosa [1]) [µg/mL]	MIC (Pseudomonas aeruginosa [2]) [µg/mL]	MIC (Pseudomonas aeruginosa [3]) [µg/mL]	MIC (Pseudomonas aeruginosa [4]) [µg/mL]	MIC (Pseudomonas aeruginosa [5]) [µg/mL]	MIC (Pseudomonas aeruginosa [6]) [µg/mL]	MIC (Pseudomonas aeruginosa [7]) [µg/mL]	MIC (Pseudomonas aeruginosa [8]) [µg/mL]	MIC (Pseudomonas aeruginosa [9]) [µg/mL]	MIC (Pseudomonas aeruginosa [10]) [µg/mL]	MIC (Pseudomonas aeruginosa [11]) [µg/mL]	MIC (Pseudomonas aeruginosa [12]) [µg/mL]	MIC (Pseudomonas aeruginosa [13]) [µg/mL]	MIC (Pseudomonas aeruginosa [14]) [µg/mL]
CO/N=C(\C(=O)N[C@@H]1C(=O)N2C(C(=O)[O-])=C(C[N+]3(C)CCCC3)CS[C@H]12)c1csc(N)n1	256 (≈ 533 µM)	512 (≈ 1070 µM)	512 (≈ 1070 µM)											
NCC[C@H](O)C(=O)N[C@@H]1C[C@H](N)[C@@H](O[C@H]2O[C@H](CN)[C@@H](O)[C@H](O)[C@H]2O)[C@H](O)[C@H]1O[C@H]1O[C@H](CO)[C@@H](O)[C@H](N)[C@H]1O [AMIKACIN]	128 (≈ 219 µM)	128 (≈ 219 µM)	128 (≈ 219 µM)	4 (≈ 6.83 µM)	4 (≈ 6.83 µM)	4 (≈ 6.83 µM)	4 (≈ 6.83 µM)							
C[C@H]1[C@H](NC(=O)/C(=N\OC(C)(C)C(=O)O)c2csc(N)n2)C(=O)N1S(=O)(=O)O [AZTREONAM]	512 (≈ 1180 µM)	512 (≈ 1180 µM)	512 (≈ 1180 µM)											
CO/N=C(\C(=O)N[C@@H]1C(=O)N2C(C(=O)O)=C(COC(C)=O)CS[C@H]12)c1csc(N)n1 [CEFOTAXIME]	512 (≈ 1120 µM)	512 (≈ 1120 µM)	512 (≈ 1120 µM)	16 (≈ 35.1 µM)	256 (≈ 562 µM)	128 (≈ 281 µM)	64 (≈ 141 µM)	16	64	64	64	256	128	64
CC(C)(O/N=C(\C(=O)N[C@@H]1C(=O)N2C(C(=O)[O-])=C(C[n+]3ccccc3)CS[C@H]12)c1csc(N)n1)C(=O)O [CEFTAZIDIME]	512 (≈ 937 µM)	512 (≈ 937 µM)	512 (≈ 937 µM)	2 (≈ 3.66 µM)	16 (≈ 29.3 µM)	8 (≈ 14.6 µM)	4 (≈ 7.32 µM)	2	16	16	16	16	8	4
CCN1CCN(C(=O)N[C@@H](C(=O)N[C@@H]2C(=O)N3[C@@H]2SC(C)(C)[C@@H]3C(=O)O)c2ccccc2)C(=O)C1=O [PIPERACILLIN]	256 (≈ 495 µM)	512 (≈ 989 µM)	512 (≈ 989 µM)	16 (≈ 30.9 µM)	32 (≈ 61.8 µM)	16 (≈ 30.9 µM)	16 (≈ 30.9 µM)	16	128	256	256	32	16	16
CC1(C)S[C@@H]2[C@H](NC(=O)[C@H](C(=O)O)c3ccsc3)C(=O)N2[C@H]1C(=O)O [TICARCILLIN]	> 512	> 512	> 512	16 (≈ 41.6 µM)	32 (≈ 83.2 µM)	32 (≈ 83.2 µM)	64 (≈ 166 µM)	16	> 512	> 512	> 512	32	32	64
